ChEMBL document CHEMBL4229446, “Development of Novel Monoamine Oxidase-B (MAO-B) Inhibitors with Reduced Blood-Brain Barrier Permeability for the Potential Management of Noncentral Nervous System (CNS) Diseases” (J Med Chem, 2018)

Experiments:
P-gp (MDR1) = assay: Efflux ratio of apparent permeability in MDCK2-MDR1 cells at 10 uM after 1 hr in absence of P-gp inhibitor verapamil by UPLC-MS/MS analysis; type: ADME, cell-based, Canis lupus familiaris; conditions: dog, MDCK-MDR1
How it was run: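 MDCK-WT (MEM-α/10% FBS) or MDCK-MDR1 II (DMEM/10% FBS) cells were grown 3 days on 12-well transwells. Integrity was checked by TEER and 100 μM Lucifer yellow. Cells were washed in HBSS/10 mM HEPES. Compound at 10 μM was added apically or basally, in triplicate, ±100 μM verapamil. Receiver sampled at 1 h by UPLC-MS/MS. Efflux ratio = Papp B→A / Papp A→B.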

[1] = Efflux ratio of apparent permeability in MDCK-WT cells at 10 uM after 1 hr in absence of P-gp inhibitor verapamil by UPLC-MS/MS analysis; conditions: dog
[2] = Metabolic stability in mouse liver microsomes assessed as parent compound remaining at 1 uM after 60 mins in presence of NADPH by UPLC-MS/MS analysis; type: ADME, microsome; conditions: read-out: Stability
How it was run: (§1)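 Compound at 1 μM with 0.5 mg/mL mouse or human liver microsomes in 100 mM potassium phosphate pH 7.4, 3.3 mM MgCl2, 1 mM NADPH, at 37 °C. Started with NADPH; minus-NADPH control run. Stopped at 0, 5, 15, 30, 45 and 60 min with acetonitrile/formic acid plus internal standard. Parent remaining by UPLC-MS/MS, in triplicate.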

Mus musculus [3] = assay: Acute toxicity in C57BL/6 mouse assessed as abnormal clinical signs at […], iv administered as single dose measured after 24 hrs post-injection; type: organism-based; conditions: in vivo
[4] = target: T1, Amine oxidase [flavin-containing] A (Homo sapiens, UniProt P21397); assay: Inhibition of human recombinant MAO-A expressed in baculovirus infected BTI-TN-5B1-4 insect cells using tyramine as substrate preincubated for 1 hr followed by substrate addition and measured after 30 mins by resazurin dye-based fluorescence assay
T1 sequence (P21397 whole entry): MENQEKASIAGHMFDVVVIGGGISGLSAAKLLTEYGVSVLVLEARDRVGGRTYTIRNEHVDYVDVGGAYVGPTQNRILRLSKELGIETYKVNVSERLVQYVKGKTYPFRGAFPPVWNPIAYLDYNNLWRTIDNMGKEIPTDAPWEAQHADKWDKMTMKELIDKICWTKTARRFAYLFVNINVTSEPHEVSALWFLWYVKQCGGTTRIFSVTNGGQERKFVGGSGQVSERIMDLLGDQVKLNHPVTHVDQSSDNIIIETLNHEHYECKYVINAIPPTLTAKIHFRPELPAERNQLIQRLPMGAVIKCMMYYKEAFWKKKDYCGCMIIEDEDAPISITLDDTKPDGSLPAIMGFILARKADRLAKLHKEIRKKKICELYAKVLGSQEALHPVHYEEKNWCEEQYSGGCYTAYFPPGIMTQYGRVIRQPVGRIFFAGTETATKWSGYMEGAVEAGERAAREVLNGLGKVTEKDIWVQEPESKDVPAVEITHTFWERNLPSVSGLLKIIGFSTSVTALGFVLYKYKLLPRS

Mus musculus [5] = assay: Acute toxicity in C57BL/6 mouse assessed as abnormal clinical signs at […], po administered as single dose measured after 24 hrs post-injection; type: organism-based; conditions: in vivo
[6] = Cmax in C57BL/6 mouse plasma at 23.4 mg/kg, sc administered as single dose measured 24 hrs by UPLC-MS/MS analysis; type: ADME, organism-based; set-up: dose 23.4 mg/kg, route subcutaneous
How it was run: (§2)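 15 animals dosed, 3 killed at each of 1, 2, 4, 6 and 24 h. Plasma and brain homogenate (ammonium formate, acidified organic extraction) assayed by UPLC-MS/MS, brain ng/g taken as ng/mL. Noncompartmental parameters exclude values above/below quantification limit or undetected. Kp = AUClast brain/plasma.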

[7] = Metabolic stability in human liver microsomes assessed as parent compound remaining at 1 uM after 60 mins by UPLC-MS/MS analysis; type: ADME, microsome; conditions: liver microsomes, read-out: Stability; how it was run: as §1
[8] = Metabolic stability in mouse plasma assessed as parent compound remaining at 5 uM after 4 hrs by UPLC-MS/MS analysis; type: ADME, cell-free; conditions: read-out: Stability
How it was run: (§3)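 Compound at 5 μM was incubated in mouse or human plasma at 37 °C with shaking. Sampled at 0, 5, 15, 30, 60, 120 and 240 min and stopped with ice-cold acetonitrile/0.1% formic acid containing internal standard. Supernatants analysed by UPLC-MS/MS for parent remaining. Run in triplicate.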

[9] = AUClast in C57BL/6 mouse brain at 23.4 mg/kg, iv administered as single dose measured 24 hrs by UPLC-MS/MS analysis; type: ADME, organism-based; set-up: dose 23.4 mg/kg, route intravenous, time 0 - last
How it was run: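 21 animals dosed at 0 min, 3 killed per time point (0, 5, 15, 30 min, 1, 4, 24 h). Plasma extracted by protein precipitation/phospholipid removal. Brain homogenized in 50 mM ammonium formate, then extracted in acidified organic solvent. Both quantified by UPLC-MS/MS (MRM), brain ng/g taken as ng/mL. Noncompartmental analysis. Kp = AUClast brain/plasma.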

Mus musculus [10] = assay: Acute toxicity in C57BL/6 mouse assessed as abnormal clinical signs at […], sc administered as single dose measured after 24 hrs post-injection; type: organism-based; conditions: in vivo
[11] = Metabolic stability in cryopreserved mouse hepatocytes assessed as parent compound remaining at 1 uM after 60 mins by UPLC-MS/MS analysis; type: ADME, cell-based, Hepatocyte; conditions: read-out: Stability
[12] = Cmax in C57BL/6 mouse plasma at 23.4 mg/kg, po administered as single dose measured 24 hrs by UPLC-MS/MS analysis; type: ADME, organism-based; set-up: dose 23.4 mg/kg, route oral; how it was run: as §2
[13] = Metabolic stability in human plasma assessed as parent compound remaining at 5 uM after 4 hrs by UPLC-MS/MS analysis; type: ADME, cell-free; conditions: read-out: Stability; how it was run: as §3
[14] = Cmax in C57BL/6 mouse plasma at 24.5 mg/kg, iv administered as single dose measured 24 hrs by UPLC-MS/MS analysis; type: ADME, organism-based; set-up: dose 24.5 mg/kg, route intravenous
How it was run: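 21 animals dosed at 0 min, 3 sacrificed at each of 0, 5, 15, 30 min, 1, 4 and 24 h. Plasma was extracted by protein precipitation with phospholipid removal. Brain was weighed, bead-homogenised in 50 mM ammonium formate and extracted in acidified organic solvent. Quantified by UPLC-MS/MS (MRM). Brain ng/g taken as ng/mL. Parameters came from noncompartmental analysis. Kp = AUClast brain/plasma.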

[15] = Tmax in C57BL/6 mouse plasma at 24.5 mg/kg, po administered as single dose measured 24 hrs by UPLC-MS/MS analysis; type: ADME, organism-based
How it was run: (§4)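 Plasma extracted by protein precipitation/phospholipid removal and measured by UPLC-MS/MS (MRM). Parameters by noncompartmental analysis, omitting values outside quantification limits or undetected.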

[16] = Tmax in C57BL/6 mouse brain at 24.5 mg/kg, iv administered as single dose measured 24 hrs by UPLC-MS/MS analysis; type: ADME, organism-based
How it was run: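 Brains weighed, portion bead-homogenised in 50 mM ammonium formate, extracted in acidified organic solvent, quantified by UPLC-MS/MS. ng/g taken as ng/mL. Tmax from noncompartmental analysis.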

[17] = Tmax in C57BL/6 mouse plasma at 24.5 mg/kg, sc administered as single dose measured 24 hrs by UPLC-MS/MS analysis; type: ADME, organism-based; how it was run: as §4

Row | SMILES | efflux ratio at 1 h, 10 µM (P-gp (MDR1)) | efflux ratio at 1 h, 10 µM [1] | remaining at 1 h, 1 µM [2] [%] | Activity (Mus musculus [3]) | IC50 [4] [µM] | Activity (Mus musculus [5]) | Cmax [6] [ng/mL] | remaining at 1 h, 1 µM [7] [%] | remaining at 4 h, 5 µM [8] [%] | AUC(0-t) at 24 h [9] [ng·h/mL] | Activity (Mus musculus [10]) | remaining at 1 h, 1 µM [11] [%] | Cmax [12] [ng/mL] | remaining at 4 h, 5 µM [13] [%] | Cmax [14] [ng/mL] | Tmax [15] [h] | Tmax [16] [h] | Tmax [17] [h]
1 | CN(CC(=O)O)[C@H](CC#N)Cc1ccc(OCc2ccc(Cl)c(Cl)c2)cc1 | 1.14 | 1.07 | 39 | Non-Toxic | 126 | Non-Toxic | 13300 | ≥ 90 | ≥ 75 | 183 | Non-Toxic | 64 | 16800 | ≥ 75 | – | – | – | –
2 | C[C@H](Cc1ccc(OCc2ccc(Br)c(Cl)c2)cc1)N(C)CC(=O)O | 2.12 | 1.33 | 93.4 | Non-Toxic | > 50 | Non-Toxic | – | ≥ 90 | ≥ 75 | – | Non-Toxic | ≥ 90 | – | ≥ 75 | 16700 | 1 | 4 | 2
